The target in test [1] is T1, Dihydrofolate reductase (Mus musculus, UniProt P00375).
T1 sequence (P00375 whole entry): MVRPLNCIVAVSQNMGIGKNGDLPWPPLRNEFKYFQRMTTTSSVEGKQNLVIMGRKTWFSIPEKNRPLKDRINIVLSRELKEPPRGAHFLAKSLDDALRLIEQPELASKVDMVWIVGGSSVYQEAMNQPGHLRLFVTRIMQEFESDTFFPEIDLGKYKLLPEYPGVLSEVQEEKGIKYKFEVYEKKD
As to the kind of experiment: Inhibitory activity against dihydrofolate reductase (DHFR) of L-1210 cells. The class given is cell-based.

Test [2] concerns L1210. As to the kind of experiment: Inhibition of cell growth of murine L-1210 cells. The note with it: Mus musculus. The class given is functional, cell-based.
For test [3], the system named is HL-60. As to the kind of experiment: Compound was evaluated for inhibition of human HL-60 cell growth at 1 (uM) at 24 hr. The class given is functional. Put shortly: (§1)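 HL-60 cells exposed to compound for up to 72 h. Viable cells counted by trypan blue exclusion, with percent growth inhibition read at 1 μM after 24, 48 or 72 h.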
The test system of test [4] is HL-60. As to the kind of experiment: Compound was evaluated for inhibition of human HL-60 cell growth at 1 (uM) at 48 hr. It counts as functional. Put shortly: as §1
Test [5] deals with HL-60. As to the kind of experiment: Compound was evaluated for inhibition of human HL-60 cell growth at 1 (uM) at 72 hr. It counts as functional. Put shortly:
as §1

Test [6] has as its system HL-60. As to the kind of experiment: Inhibition of [6-3H]-dUrd incorporation into DNA in HL-60 cells. The note with it: Homo sapiens, read-out: ED50 (the source's name). The class given is functional. Put shortly: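 HL-60 cells preincubated with compound for 40 min, then given [6-3H]dUrd (0.05 μM, 1 μCi/mL) for 30 min at 37 °C, and label incorporated into DNA measured. Five compound concentrations were used, with ED50 from the median-effect equation and plot. For shallow curves, values were given as < or <<.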

For test [7], the system named is HL-60. As to the kind of experiment: Median-effective concentration for inhibition of human HL-60 cell growth at 24 h. It counts as functional. The note with it: HL-60, 24 h, read-out: ED50 (the source's name). A digest of the protocol:
(§2)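 HL-60 cells exposed to five concentrations of each compound for up to 72 h, with viable cells counted by trypan blue exclusion. ED50 at 24, 48 or 72 h derived by median-effect equation and plot. Where dose-effect curves were shallow, values were assigned with < or << marks.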

Test [8] has as its system HL-60. As to the kind of experiment: Median-effective concentration for inhibition of human HL-60 cell growth at 48 h. The class given is functional. The note with it: HL-60, 48 h, read-out: ED50 (the source's name). A digest of the protocol:
as §2

Test [9] deals with HL-60. As to the kind of experiment: Median-effective concentration for inhibition of human HL-60 cell growth at 72 h. The class given is functional. The note with it: HL-60, 72 h, read-out: ED50 (the source's name). A digest of the protocol: as §2

Broadly, the Ki is the equilibrium dissociation constant of an inhibitor or competing ligand from its target. One may read the IC50 as the concentration that inhibits the measured activity by half. A higher IC50 goes with lower potency. The compound `Cc1nc2nc(N)nc(N)c2c(-c2ccccc2)c1CNc1ccc(C(=O)NC(CCC(=O)O)C(=O)O)cc1` (stereo unspecified) registered a Ki in test [1] above 4 pM. In test [2], this compound showed a 50% inhibitory concentration (IC50) of 18.9 µM.

Compound `Nc1nc(N)c2cc(CNc3ccc(C(=O)NC(CCC(=O)O)C(=O)O)cc3)c(-c3ccccc3)nc2n1` (stereo unspecified) showed a Ki in [1] above 4 pM. In [2], this compound displayed an IC50 of 16.9 µM.

In test [1], `Cc1c(CNc2ccc(C(=O)NC(CCC(=O)O)C(=O)O)cc2)c(-c2ccccc2)nc2nc(N)nc(N)c12` (stereo unspecified) had a Ki above 4 pM. In addition, the half-maximal inhibitory concentration (IC50) in test [2] was 18.9 µM.

`Nc1nc(N)c2cc(CNc3ccc(C(=O)NC(CCC(=O)O)C(=O)O)cc3)cnc2n1` (stereo unspecified): 0.02 µM corresponded to half-maximal inhibition in [2] (IC50).

As a reminder, the Inhibition is the change of the read-out against control, counted positive when it falls. Low readings indicate a weak effect, high ones a strong effect. For the compound `Cc1nc2nc(N)nc(N)c2c(C)c1CNc1ccc(C(=O)NC(CCC(=O)O)C(=O)O)cc1` (stereo unspecified), the Inhibition in [3] is recorded as 10.3%; in test [4], 19.8%; in [5], 50.8%. Besides, the EC50 in test [6] came to 568 µM; in [7], 42 µM; in test [8], 8.2 µM; in [9] it was 0.59 µM. The inhibitory constant (Ki) in [1] is 2.01 pM. The same compound returned an IC50 in test [2] of 0.125 µM.

Turning to `Cc1c(CNc2ccc(C(=O)NC(CCC(=O)O)C(=O)O)cc2)cnc2nc(N)nc(N)c12` (stereo unspecified), the values for the Inhibition in test [3], in test [4] and in [5] were 25.2%, 61.1% and 92.2%, respectively. For the same compound, the EC50 in test [6] is below 4 µM; in test [7], 2290 µM; in [8], 0.15 µM; in [9], below 0.001 µM. Also, inhibition in test [2] was half-maximal at 0.00011 µM (IC50).

Turning to `Cc1nc2nc(N)nc(N)c2cc1CNc1ccc(C(=O)NC(CCC(=O)O)C(=O)O)cc1` (stereo unspecified), the Inhibition amounted to 4.7% in [3], 32.5% in test [4] and 77.6% in test [5]. For the same compound, the EC50 in [6] amounted to 123 µM; in [7], 144 µM; in [8] it was 2 µM; in test [9], 0.011 µM. Besides, the inhibition constant Ki in [1] is above 4 pM. It took 0.08 µM to reach half-maximal inhibition in test [2] (IC50).

On to `CN(Cc1cnc2nc(N)nc(N)c2n1)c1ccc(C(=O)N[C@@H](CCC(=O)O)C(=O)O)cc1` [METHOTREXATE], for which the results for the Inhibition in [3], in test [4] and in test [5] were 34.2%, 64% and 87.7%, respectively. Besides, the EC50 was 0.1 µM in test [6], 609 µM in [7], below 0.05 µM in test [8] and below 0.05 µM in test [9]. The compound also gave an IC50 in [2] of 0.0045 µM.
